Test results published in PubChem BioAssay.
Records with an inconclusive call do not appear. Active and inactive are the calls of the source.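 The calls were made as follows, unless noted: active = inhibition over a set limit, the all-compound mean plus 3 SD, in both replicate runs; inconclusive = over that limit in just one replicate run; inactive = at or under that limit in both runs.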

Assays:
[1] = OD615 S. cerevisiae growth inhibition, permissive medium, pilot counter-assay, permissive growth control for S. cerevisiae lifespan shortening project (AID 705;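 active = growth inhibition above 25% in both replicates, a cutoff set 3 SD above the mean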); conditions: OD615, 24 h, at 10 µM, stronger effect = higher value
Procedure, shortened: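 Material: engineered DeaD yeast; compound dosing: one dose 10 µM, DMSO 0.25% final; measure: yeast growth inhibition indicated by reduced 24 h OD615; detection: OD615 turbidity read; incubation: cells pre-grown 4 h, then 24 h compound exposure, 30 °C humidified; medium: permissive synthetic complete medium with raffinose and galactose carbon sources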

[2] = Restrictive medium S. cerevisiae growth inhibition, OD615, pilot screen of yeast lifespan reduction project, restrictive growth control (AID 706;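 active = growth inhibition above a set limit, 3 SD over mean compound inhibition, in both replicates, cut at about 43% in these data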;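 also: modified DeaD lifespan yeast strain shifted to restrictive glucose medium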); conditions: OD615, 48 h, at 10 µM, stronger effect = higher value
Procedure, shortened: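 material = engineered S. cerevisiae DeaD strain | medium = glucose-based CSMM-D restrictive medium | times = 4 h pre-incubation, 48 h exposure at 30 °C | technique = OD615 absorbance reading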

[3] = viability gain of MRP-1-high H69AR cells under doxorubicin, pilot screen, MRP-1 activator project, CellTiter-Glo, duplicate (AID 807;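 active = viability increase at or above a cutoff of the median across tested compounds plus 3 SD, cut at about 8.5% in these data, passing the limit was not always enough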;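 also: compound pretreatment 18-22 h then 72 h combined with doxorubicin; 0% = doxorubicin alone and 100% = vehicle without doxorubicin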); conditions: H69AR viability with doxorubicin, CellTiter-Glo luminescence; at 10 µM; stronger effect = higher value
[4] = growth suppression of PTEN-deleted HCT116, pilot screen, cell-based, HCT116 clonal line, CellTiter-Glo (AID 824;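 active = viability at or below 27.92% in each of two runs, the all-compound median minus 4 SD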;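 also: 0% = 20 µM Hyamine control and 100% = vehicle cell control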); conditions: 60 h, at 10 µM, stronger effect = lower value
[5] = inhibitors of the yeast RAM network, pilot screen, dse1pr::URA3 reporter, 5-FOA selection (AID 869);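 also: 0% = DMSO wells with no growth and 100% = 10 µM 1-NA-PP1 with full growth; RAM network block rescues cells from 5-FOA so hits raise OD615 growth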; conditions: S. cerevisiae dse1pr::URA3 5-FOA growth, OD615, 2 d; at 10 µM; stronger effect = higher value; strain carries analog-sensitive mutant Cbk1 kinase
[6] = RAM signaling pathway blockade in yeast – S. cerevisiae, Pdr1DBD-CYC8 efflux-inhibited sensitized strain, primary screen (AID 1298;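 active = RAM network inhibition above 8.4% in each of two replicates, 3 SD over the compound average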;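 also: 0% = DMSO untreated cells without growth and 100% = 10 µM 1-NA-PP1 full growth; higher means more yeast growth rescued from 5-FOA killing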); conditions: S. cerevisiae cbk1-as DSE1-URA3 strain, 5-FOA growth OD615, 2 d; at 50 µM; stronger effect = higher value

Cc1c(C(=O)NCc2ccc3c(c2)OCO3)oc2ccc(S(=O)(=O)N3CCCC3)cc12
inactive: growth inhibition [1] -2.78% | growth inhibition [2] -4.95% | viability increase [3] -0.63% | viability [4] 66.1% | inhibition [5] 1.78% | RAM network inhibition [6] 4.67%

O=c1cc(NCc2ccco2)c2ccccc2o1
inactive: growth inhibition [1] -2.07% | growth inhibition [2] -3.13% | viability increase [3] -4.38% | viability [4] 96.7% | inhibition [5] 1.84% | RAM network inhibition [6] 1.33%

C=C1c2ccc(C)cc2NC(=O)N1c1ccccc1
inactive: growth inhibition [1] 3.26% | growth inhibition [2] 8.36% | viability increase [3] -3.76% | viability [4] 94.2% | inhibition [5] 0.375% | RAM network inhibition [6] 0.1%

Cc1cccc(NC(=O)CS(=O)(=O)c2cn(C)c3ccccc23)c1C
inactive: growth inhibition [1] -8.09% | growth inhibition [2] -5.75% | viability increase [3] -3.27% | viability [4] 96.5% | inhibition [5] 1.46% | RAM network inhibition [6] 3.02%

CCSc1nsc(SCC)c1C(N)=O
inactive: growth inhibition [1] -3.27% | growth inhibition [2] -11.2% | viability increase [3] -1.55% | viability [4] 102% | inhibition [5] 0.83% | RAM network inhibition [6] 1.14%

Cc1ccc(S(=O)(=O)N2CCN(C(=O)CCC(=O)N3CCc4ccccc43)CC2)cc1
inactive: growth inhibition [1] -2.18% | growth inhibition [2] -5.78% | viability increase [3] -1.16% | viability [4] 99.4% | inhibition [5] -0.03% | RAM network inhibition [6] 2.05%

O=C(CSc1nc(-c2ccncc2)nn1CC(=O)N1CCCCC1)NC1CCCC1
inactive: growth inhibition [1] -4.01% | growth inhibition [2] -16.2% | viability increase [3] -4.19% | viability [4] 88% | inhibition [5] 1.07% | RAM network inhibition [6] -1.59%

COc1ccc(C2C(C(=O)c3cccs3)=C(O)C(=O)N2c2nncs2)cc1 (stereo not given)
inactive: growth inhibition [1] -15.5% | growth inhibition [2] -14.4% | viability increase [3] -1.95% | viability [4] 102% | inhibition [5] 0.41% | RAM network inhibition [6] 2.46%

CCc1cccc(C)c1NC(=O)CCCC(=O)O
inactive: growth inhibition [1] -0.24% | growth inhibition [2] -1.56% | viability increase [3] -1.29% | viability [4] 102% | inhibition [5] 0.44% | RAM network inhibition [6] -0.21%

CCCC(=O)c1cc(F)c(N2CCN(CCC#N)CC2)cc1C
inactive: growth inhibition [1] -9.06% | growth inhibition [2] -15.5% | viability increase [3] -0.66% | viability [4] 93.6% | inhibition [5] 2.97% | RAM network inhibition [6] 3.23%

CS(=O)(=O)N(CC(=O)N1CCN(c2ccccc2F)CC1)c1cc(C(F)(F)F)ccc1Cl
inactive: growth inhibition [1] 1.93% | growth inhibition [2] 0.015% | viability increase [3] 0.43% | viability [4] 88.3% | inhibition [5] -0.485% | RAM network inhibition [6] 0.87%

CCOC(=O)c1ccc(NC(=O)N(CC)CC)cc1
inactive: growth inhibition [1] -7.39% | growth inhibition [2] -1.5% | viability increase [3] -0.97% | viability [4] 97.4% | inhibition [5] 0.865% | RAM network inhibition [6] 2.51%

CCN1CCN(c2cc(C)c3cc(NC(=O)c4ccc5c(c4)OCO5)ccc3n2)CC1
inactive: growth inhibition [1] -12.3% | growth inhibition [2] -7.6% | viability increase [3] -8.06% | viability [4] 47.2% | inhibition [5] -0.365% | RAM network inhibition [6] 3.21%

CCN(CC)S(=O)(=O)c1ccc2oc(C(=O)NCC3COc4ccccc4O3)c(C)c2c1 (stereo not given)
inactive: growth inhibition [1] -4.71% | growth inhibition [2] 1.48% | viability increase [3] -7.27% | viability [4] 56.5% | inhibition [5] 2.5% | RAM network inhibition [6] 4.96%

O=c1[nH]c(SCc2ccccc2Cl)nc2c1CCC2
inactive: growth inhibition [1] -4.46% | growth inhibition [2] -1.71% | viability increase [3] -2.17% | viability [4] 96.9% | inhibition [5] 1.91% | RAM network inhibition [6] 1.7%

CCCCNC(=O)NS(=O)(=O)c1ccc(NS(=O)(=O)c2ccccc2)cc1
inactive: growth inhibition [1] -10.8% | growth inhibition [2] -7.74% | viability increase [3] -0.52% | viability [4] 98.4% | inhibition [5] 2.14% | RAM network inhibition [6] 4.35%

C#CCN1C(=O)C(O)(CC(=O)c2ccc3c(c2)OCCO3)c2ccccc21 (stereo not given)
inactive: growth inhibition [1] -19% | growth inhibition [2] -18.4% | viability increase [3] -2.81% | viability [4] 49.2% | inhibition [5] 0.74% | RAM network inhibition [6] 6.75%

CN(CC1CCCO1)S(=O)(=O)c1ccc(C(=O)Nc2nc3cc4c(cc3s2)OCO4)cc1 (stereo not given)
inactive: growth inhibition [1] -9.44% | growth inhibition [2] -15.3% | viability increase [3] -4.33% | viability [4] 35.8% | inhibition [5] 2.66% | RAM network inhibition [6] 4.04%

Cc1ccc(OCC(O)CN2CCN(c3ccccc3)CC2)cc1 (stereo not given)
inactive: growth inhibition [1] -3.02% | growth inhibition [2] -2.13% | viability increase [3] -0.7% | viability [4] 99.9% | inhibition [5] 1.23% | RAM network inhibition [6] 7.87%

CC(Sc1nc2c(c(=O)n(C)c(=O)n2C)n1Cc1cc2c(cc1Cl)OCO2)C(=O)O (stereo not given)
inactive: growth inhibition [1] -10.7% | growth inhibition [2] -5.16% | viability increase [3] -0.64% | viability [4] 99.9% | inhibition [5] 1.83% | RAM network inhibition [6] 1.02%

CCCC(C)NC(=O)c1ccc(F)cc1 (stereo not given)
inactive: growth inhibition [1] -11.8% | growth inhibition [2] -7.83% | viability increase [3] -1.81% | viability [4] 99.9% | inhibition [5] 0.66% | RAM network inhibition [6] 1.8%

CCOc1ccccc1N(CC(=O)Nc1ccc2c(c1)OCO2)S(C)(=O)=O
inactive: growth inhibition [1] -8.59% | growth inhibition [2] -22.3% | viability increase [3] -0.96% | viability [4] 100% | inhibition [5] 1.7% | RAM network inhibition [6] -0.87%

COc1ccc(C2=[N+]([O-])C(C)(C)N(O)C2(C)C)cc1
inactive: growth inhibition [1] -8.58% | growth inhibition [2] 12.9% | viability increase [3] -1.34% | viability [4] 100% | inhibition [5] 1.38% | RAM network inhibition [6] 0.67%

O=C(NCC1CCCO1)C1CCCCN1S(=O)(=O)c1ccc(F)cc1 (stereo not given)
inactive: growth inhibition [1] -2.19% | growth inhibition [2] -9.73% | viability increase [3] -2.13% | viability [4] 102% | inhibition [5] 0.075% | RAM network inhibition [6] 1.44%

CCC(C)NC(=O)c1cn(C)c(=O)c2cc(OC)c(OC)cc12 (stereo not given)
inactive: growth inhibition [1] -6.39% | growth inhibition [2] -12.4% | viability increase [3] -3.24% | viability [4] 99.7% | inhibition [5] 1.1% | RAM network inhibition [6] 5.28%

CCN1C=C(C(=O)OC)C(c2cccc(C)c2)C(C(=O)OC)=C1
inactive: growth inhibition [1] -1.2% | growth inhibition [2] -11.5% | viability increase [3] -3.43% | viability [4] 86% | inhibition [5] 3.02% | RAM network inhibition [6] 4.35%

CCOC(=O)C1CCN(C(=O)c2cn(C)c(=O)c3cc(OC)c(OC)cc23)CC1
inactive: growth inhibition [1] -3.38% | growth inhibition [2] -10.2% | viability increase [3] -4.21% | viability [4] 98% | inhibition [5] 1% | RAM network inhibition [6] 3.95%

COc1ccc(-c2nc(SC)n(C)c(=O)c2C#N)cc1OC
inactive: growth inhibition [1] -6.31% | growth inhibition [2] -12.2% | viability increase [3] -4.81% | viability [4] 87.9% | inhibition [5] 0.12% | RAM network inhibition [6] 9.22%

O=C(CNC(=O)c1ccco1)OCc1ccc(Cl)cc1
inactive: growth inhibition [1] -3.76% | growth inhibition [2] 2.92% | viability increase [3] -2.32% | viability [4] 102% | inhibition [5] 0.375% | RAM network inhibition [6] 0.25%

CCNc1nc(-c2ccc(Cl)cc2)cs1
inactive: growth inhibition [1] 1.33% | growth inhibition [2] 0.05% | viability increase [3] -1.74% | viability [4] 84.4% | inhibition [5] -0.24% | RAM network inhibition [6] -0.26%

CCOC(=O)CNS(=O)(=O)CCN1C(=O)c2ccccc2C1=O
inactive: growth inhibition [1] -8.36% | growth inhibition [2] -4.12% | viability increase [3] 0.26% | viability [4] 94.3% | inhibition [5] 2.52% | RAM network inhibition [6] 0.77%

Cc1ccc(S(=O)(=O)NC(=O)Nn2c(C)nnc2C)cc1
inactive: growth inhibition [1] -8.7% | growth inhibition [2] -6.25% | viability increase [3] -0.15% | viability [4] 102% | inhibition [5] 0.75% | RAM network inhibition [6] 4.31%

CCOC(=O)N1CCc2c(sc(NC(=O)c3ccc(Cl)s3)c2C(N)=O)C1
inactive: growth inhibition [1] -0.755% | growth inhibition [2] 5.5% | viability increase [3] -2.73% | viability [4] 40% | inhibition [5] 0.53% | RAM network inhibition [6] -0.87%

CC(C)c1cc(=O)oc2c3c4c(cc12)CCCN4CCC3
inactive: growth inhibition [1] 0.175% | growth inhibition [2] 9.32% | viability increase [3] -4.62% | viability [4] 57.8% | inhibition [5] 1.84% | RAM network inhibition [6] 3.62%

Cc1ccc(N2CC(C(=O)OCC(=O)C(C)(C)C)CC2=O)cc1 (stereo not given)
inactive: growth inhibition [1] 7.84% | growth inhibition [2] 8.49% | viability increase [3] -1.06% | viability [4] 101% | inhibition [5] 0.56% | RAM network inhibition [6] 3.64%

CCOc1cc(C2NC(=O)NC(C)=C2C(=O)OC(C)CC)cc(Br)c1O (stereo not given)
inactive: growth inhibition [1] -4.09% | growth inhibition [2] -10.5% | viability increase [3] -1.01% | viability [4] 91.2% | inhibition [5] 2.17% | RAM network inhibition [6] 2.16%

CCOC(=O)c1ccc(NC(=O)c2cccc(S(=O)(=O)N3CCOCC3)c2)cc1
inactive: growth inhibition [1] -9.14% | growth inhibition [2] -4.13% | viability increase [3] -0.35% | viability [4] 57.2% | inhibition [5] 2.96% | RAM network inhibition [6] 7.23%

Cc1nc2ccccc2c(=O)n1CCCO
inactive: growth inhibition [1] -2.92% | growth inhibition [2] 0.055% | viability increase [3] -2.52% | viability [4] 96% | inhibition [5] 2.77% | RAM network inhibition [6] 3.03%

O=C(Nc1ccc(S(=O)(=O)N2CCOCC2)cc1)C1COc2ccccc2O1 (stereo not given)
inactive: growth inhibition [1] -6.88% | growth inhibition [2] -3.29% | viability increase [3] -1.63% | viability [4] 104% | inhibition [5] 0.055% | RAM network inhibition [6] 1.34%

CCCOc1ccc(/C(O)=C2/C(=O)C(=O)N(CCN(C)C)C2c2ccco2)cc1 (stereo not given)
inactive: growth inhibition [1] -0.855% | growth inhibition [2] 13.9% | viability increase [3] -4.27% | viability [4] 99.6% | inhibition [5] -0.28% | RAM network inhibition [6] -1.54%
